Compounds with a hit are over-represented: about 1.8% of the library has one in this group of screens.
MBD2 DNA inh: blocks human MBD2 binding to methylated DNA | Q9UBB5 | 370,000 compounds, 0.31% hits | TR-FRET, MBD2 binding to methylated oligonucleotide | inhibition, % at 4.4 µM; in the data active = inhibition above about 13%
TDP2 inh: blocks human TDP2 phosphodiesterase activity. O95551. recombinant TDP2, T5PNP hydrolysis, p-nitrophenol absorbance 415 nm. inhibition, % at 12.8 µM. 370,000 compounds, 0.34% hits;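 active = inhibition above the mean of all tested compounds plus 3 SD, set per campaign, cut at about 25% in these data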
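Assay system: Recombinant human TDP2 | Quantity: 120 nM TDP2 per well | Incubation: 2 h at 37 °C | Signal: Epi absorbance | Evaluation: Percent inhibition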
UHRF1 binding: blocks human UHRF1 binding to methylated DNA | UHRF1 binding to methylated oligo, TR-FRET | Q96T88 | inhibition, % at 4.4 µM | 370,000 compounds, 0.75% hits;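 also: UHRF1 SRA domain binding a hemimethylated CpG hairpin DNA probe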
Target sequence (Q96T88 whole entry, looked up, the tested form may be a part): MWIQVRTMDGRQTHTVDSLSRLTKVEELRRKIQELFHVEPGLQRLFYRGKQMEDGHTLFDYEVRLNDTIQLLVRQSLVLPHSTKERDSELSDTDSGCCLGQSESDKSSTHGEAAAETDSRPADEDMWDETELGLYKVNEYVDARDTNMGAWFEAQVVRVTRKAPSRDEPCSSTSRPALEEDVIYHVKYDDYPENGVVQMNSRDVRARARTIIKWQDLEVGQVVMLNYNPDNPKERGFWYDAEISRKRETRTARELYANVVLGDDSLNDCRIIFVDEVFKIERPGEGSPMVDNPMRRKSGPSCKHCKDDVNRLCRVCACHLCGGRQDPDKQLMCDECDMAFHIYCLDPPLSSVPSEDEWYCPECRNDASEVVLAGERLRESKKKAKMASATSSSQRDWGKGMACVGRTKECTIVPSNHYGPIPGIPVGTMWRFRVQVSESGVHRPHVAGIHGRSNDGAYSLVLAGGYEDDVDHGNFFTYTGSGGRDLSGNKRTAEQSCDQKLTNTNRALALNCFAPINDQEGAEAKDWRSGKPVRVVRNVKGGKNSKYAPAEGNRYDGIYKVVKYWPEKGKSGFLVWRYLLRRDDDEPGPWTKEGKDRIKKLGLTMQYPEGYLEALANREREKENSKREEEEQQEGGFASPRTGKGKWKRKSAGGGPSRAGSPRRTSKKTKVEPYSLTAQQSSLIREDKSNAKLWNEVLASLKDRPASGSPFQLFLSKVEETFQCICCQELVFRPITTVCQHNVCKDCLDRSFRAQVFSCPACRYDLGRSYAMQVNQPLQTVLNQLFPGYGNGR
core dimer inh: HCV core protein dimerization inhibition; TR-FRET GST/Flag-core106 dimerization, 1536-well; inhibition, % at 5 µM; 300,000 compounds, 0.33% hits;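 active = inhibition above the mean of all tested compounds plus 3 SD, set per screening campaign, cut at about 45% in these data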
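Test system: GST/Flag-tagged HCV core106 proteins; Medium: KF-containing HEPES buffer, pH 7.45, DTT, CHAPS, BSA; Times: compound-protein-antibody incubation 4 h at 22.5 °C; Detection: TR-FRET 671 and 617 nm emission; Benchmarks: wells lacking GST-core106 and wells with excess unlabelled core106.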
LEDGF integ inh: blocks HIV-1 LEDGF/p75-dependent DNA integration. TR-FRET IN-LEDGF/p75 DNA integration, Eu/Cy5. inhibition, % at 3.7 µM. 370,000 compounds, 0.64% hits;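 active = inhibition above the screen-wide mean plus 3 SD, cut at about 13% in these data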;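 also: signal is the Cy5 over europium emission ratio at 671 and 618 nm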
UHRF1 ctr MBD2: counter-screen for MBD2 inhibitors: human UHRF1 methylated DNA binding inhibitors; shares compounds with MBD2 DNA inh; inhibition, % at 4.4 µM; UHRF1 binding to methylated oligonucleotide, TR-FRET; 1,000 compounds, 25% hits; AID 720530;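 also: UHRF1 SRA domain binding a labeled hemimethylated CpG hairpin DNA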
MBD2 confirm: confirmation of human MBD2-DBD methylated oligonucleotide binding inhibitors. shares compounds with MBD2 DNA inh. TR-FRET MBD2-DBD binding to methylated oligonucleotide. inhibition, % at 4.4 µM. 1,000 compounds, 26% hits. AID 720531; in the data active = inhibition above about 14%
TDP2 confirm: human TDP2 inhibition, confirmation; inhibition, % at 12.8 µM; AID 743263; 1,100 compounds, 22% hits; recombinant human TDP2, absorbance read-out; shares compounds with TDP2 inh; in the data active = inhibition above about 25%
IN multimer up: counter-screen for LEDGF/p75 integration inhibitors: HIV-1 integrase multimerization activators. 2,000 compounds, 17% hits. TR-FRET HIV-1 integrase multimerization, biochemical. AID 1053131. activation, % at 7.7 µM. shares compounds with LEDGF integ inh; in the data active = activation above about 8.9%
TR-FRET interf: optically interferes with TR-FRET readout in LEDGF counter-screen | 2,000 tested, under 10 active | TR-FRET optical interference counterscreen, HIV-1 IN multimerization | AID 1053135 | shares compounds with LEDGF integ inh | inhibition, % at 7.7 µM;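 active = inhibition above the mean over all tested compounds plus 3 SD, which no compound reached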
IN-LEDGF confirm: LEDGF/p75-dependent HIV-1 integration inhibition, confirmation. shares compounds with LEDGF integ inh. TR-FRET LEDGF/p75-dependent HIV-1 integration, biochemical. inhibition, % at 3.7 µM. 2,000 compounds, 36% hits. AID 1053136; in the data active = inhibition above about 14%
Each line names hits and unclear results; the compound was inactive in the other large screens (follow-up assays come after a bar, where shown). Rule as the data show it, unless noted: active = inhibition above about 21%; inactive = the rest.

O=C(O)CCCN1C(=O)/C(=C/C=C/c2ccco2)SC1=S	MBD2 DNA inh 70.3, UHRF1 binding 98.3, core dimer inh 74.5, LEDGF integ inh 87.2 | UHRF1 ctr MBD2 90.5 | MBD2 confirm 49.0 | IN multimer up 12.8 | TR-FRET interf inactive | IN-LEDGF confirm 82.8
COc1cc(/C=C(\C#N)C(=O)c2ccc(O)c(O)c2)cc(I)c1O	MBD2 DNA inh 21.9, UHRF1 binding 58.1, LEDGF integ inh 90.3 | UHRF1 ctr MBD2 inactive | MBD2 confirm inactive | IN multimer up 21.5 | TR-FRET interf inactive | IN-LEDGF confirm 81.7
COc1ccc(CN(C)C(C#Cc2ccccc2)Cc2ccccc2)c(OC)c1 (configuration not stated)	none (no result: core dimer inh)
O=c1cc(-c2ccc(O)cc2)oc2c(C3O[C@H](CO)[C@@H](O)[C@H](O)[C@H]3O)c(O)cc(O)c12 (some centres not stated)	none
COc1cc(/C=C/C=C2/CC/C(=C/C=C/c3ccc(O)c(OC)c3)C2=O)ccc1O	MBD2 DNA inh 31.2, UHRF1 binding 57.6, LEDGF integ inh 92.0 (no result: core dimer inh) | UHRF1 ctr MBD2 inactive | MBD2 confirm inactive | IN multimer up 26.0 | TR-FRET interf inactive | IN-LEDGF confirm 54.4
Cc1n[nH]c(=S)n(NC(=O)/C=C/C(=O)Nn2c(=S)[nH]nc(C)c2=O)c1=O	MBD2 DNA inh 14.6, UHRF1 binding 41.3, LEDGF integ inh 13.6 (no result: core dimer inh) | UHRF1 ctr MBD2 inactive | MBD2 confirm inactive | IN multimer up inactive | TR-FRET interf inactive | IN-LEDGF confirm 29.4
O=C(Nc1c(-c2ccccc2)nc2ncccn12)C1CC1	none (no result: core dimer inh)
CN(C(=O)c1cccs1)c1ccccc1C(=O)O	MBD2 DNA inh 15.8, TDP2 inh 42.2, UHRF1 binding 32.1 | UHRF1 ctr MBD2 inactive | MBD2 confirm inactive | TDP2 confirm inactive
CCOC(=O)N1C(=O)C[C@](Sc2ccc(OC)cc2)(C(=O)N2CCN(c3ncccn3)CC2)[C@H]1c1ccc(OC)cc1	none (no result: core dimer inh)
Cc1cc(C(=O)N/N=C/c2cccc(OC(=O)c3cccc(Br)c3)c2)n[nH]1	none (no result: core dimer inh)
CC1=NN(c2ccccc2)C(=O)C1	MBD2 DNA inh 17.5, TDP2 inh 66.5, LEDGF integ inh 30.9 | UHRF1 ctr MBD2 inactive | MBD2 confirm inactive | TDP2 confirm inactive | IN multimer up inactive | TR-FRET interf inactive | IN-LEDGF confirm inactive
CC1(C)Oc2ccc(C(=O)NC3CCCC3)cc2NC1=O	none (no result: core dimer inh)
COCCCNC(=O)C[C@@H]1C(=O)N(CCc2ccc(Cl)cc2)C2=CCCCC[C@]21C(=O)OC	none (no result: core dimer inh)
O=C(O)c1ccc(Cl)c(S(=O)(=O)N(Cc2ccccc2)c2ccccc2)c1	none
CCN(CC)Cc1cc(O)c(CN(CC)CC)cc1O	MBD2 DNA inh 16.6, UHRF1 binding 52.1, LEDGF integ inh 64.0 (no result: core dimer inh) | UHRF1 ctr MBD2 inactive | MBD2 confirm inactive | IN multimer up inactive | TR-FRET interf inactive | IN-LEDGF confirm 57.0
O=C(O)c1cc(N2C(=O)C=CC2=O)cc(N2C(=O)C=CC2=O)c1	MBD2 DNA inh 79.8, UHRF1 binding 96.6, LEDGF integ inh 61.5 (no result: core dimer inh) | UHRF1 ctr MBD2 77.2 | MBD2 confirm 39.4 | IN multimer up inactive | TR-FRET interf inactive | IN-LEDGF confirm 52.9
Cc1ccc(-c2nc3c(c(=O)[nH]c(=O)n3Cc3ccccc3)n2C)o1	MBD2 DNA inh 16.3, UHRF1 binding 29.6, LEDGF integ inh 22.6 (no result: core dimer inh) | UHRF1 ctr MBD2 inactive | MBD2 confirm inactive | IN multimer up inactive | TR-FRET interf inactive | IN-LEDGF confirm 33.8
O=C1S/C(=C\C=C\c2ccco2)C(=O)N1c1ccccc1	MBD2 DNA inh 13.3, UHRF1 binding 25.5, LEDGF integ inh 39.5 | UHRF1 ctr MBD2 inactive | MBD2 confirm inactive | IN multimer up inactive | TR-FRET interf inactive | IN-LEDGF confirm 22.6
CCN=C1NC(c2ccc(C(F)(F)F)cc2)C(C(=O)OC)=C(C)N1Cc1ccccc1C(F)(F)F (configuration not stated)	none (no result: core dimer inh)
O=C(NN1C(=O)/C(=C/C=C/c2ccco2)SC1=S)c1ccccc1O	MBD2 DNA inh 56.4, UHRF1 binding 95.0, core dimer inh 70.2, LEDGF integ inh 81.3 | UHRF1 ctr MBD2 66.3 | MBD2 confirm 29.6 | IN multimer up 72.8 | TR-FRET interf inactive | IN-LEDGF confirm 79.7
CC(=O)N1CCc2cc(S(=O)(=O)NC3CCN(C(=O)OCc4ccccc4)CC3)ccc21	none (no result: core dimer inh)
C#CCNC(=O)C[C@H]1C(=O)N(CCc2ccc(Cl)cc2)C2=CCCC[C@@]21C(=O)OCC	none (no result: core dimer inh)
c1coc(-c2nc(-c3ccco3)c(-c3ccco3)nc2-c2ccco2)c1	MBD2 DNA inh 66.6, TDP2 inh 50.0, UHRF1 binding 95.0, core dimer inh 73.2, LEDGF integ inh 89.7 | UHRF1 ctr MBD2 41.9 | MBD2 confirm 19.6 | TDP2 confirm inactive | IN multimer up inactive | TR-FRET interf inactive | IN-LEDGF confirm 82.1
C[C@H]1[C@@H](NC(=O)Cc2ccsc2)CC[C@@]23CCCN2C(=O)CCC[C@@H]13	none (no result: core dimer inh)
Cc1cc(NS(=O)(=O)c2ccc(NC(=O)CSc3nc4ncc(Cl)cc4[nH]3)cc2)nc(C)n1	none
O=C(O)Cc1c[nH]c2cccc(O)c12	MBD2 DNA inh 55.1, UHRF1 binding 94.6, LEDGF integ inh 73.0 | UHRF1 ctr MBD2 40.2 | MBD2 confirm 16.0 | IN multimer up 54.6 | TR-FRET interf inactive | IN-LEDGF confirm 39.1
CCCC(=O)Nc1ccc(NC(=O)Cc2ccccc2)cn1	none
O=C(Nc1nc(Cc2ccccc2)c(Cc2ccccc2)n1Cc1ccccc1)c1ccccc1	none (no result: core dimer inh)
O=C(O)C(Cc1ccccc1)N1C(=O)/C(=C/C=C/c2ccco2)SC1=S (configuration not stated)	MBD2 DNA inh 93.9, UHRF1 binding 98.3, LEDGF integ inh 85.5 (no result: core dimer inh) | UHRF1 ctr MBD2 97.7 | MBD2 confirm 71.4 | IN multimer up 26.5 | TR-FRET interf inactive | IN-LEDGF confirm 82.4
Nc1c(C(=O)NCC2CCCO2)sc2nc3c(c(-c4ccco4)c12)CC/C3=C\c1ccco1 (configuration not stated)	MBD2 DNA inh 20.8, UHRF1 binding 42.1, LEDGF integ inh 65.2 (no result: core dimer inh) | UHRF1 ctr MBD2 92.2 | MBD2 confirm 106.3 | IN multimer up 54.1 | TR-FRET interf inactive | IN-LEDGF confirm 84.5
Cc1ccccc1Cn1cc(COC(=O)NCC(C)C)nn1	none (no result: core dimer inh)
COC(=O)[C@]12C[C@H](CC(=O)NCc3ccc(C)o3)C(=O)N(Cc3ccco3)C1=C[C@H](C(C)(C)C)O[C@@H]2C	none (no result: core dimer inh)

Screens deposited in PubChem by The Scripps Research Institute Molecular Screening Center.
